In the M2OR odorant receptor database:

Columns and labels:
Details in all cases: stereoisomer not certain
UniProt Q8VGC6 = target: T1, UniProt Q8VGC6
T1 sequence (whole entry): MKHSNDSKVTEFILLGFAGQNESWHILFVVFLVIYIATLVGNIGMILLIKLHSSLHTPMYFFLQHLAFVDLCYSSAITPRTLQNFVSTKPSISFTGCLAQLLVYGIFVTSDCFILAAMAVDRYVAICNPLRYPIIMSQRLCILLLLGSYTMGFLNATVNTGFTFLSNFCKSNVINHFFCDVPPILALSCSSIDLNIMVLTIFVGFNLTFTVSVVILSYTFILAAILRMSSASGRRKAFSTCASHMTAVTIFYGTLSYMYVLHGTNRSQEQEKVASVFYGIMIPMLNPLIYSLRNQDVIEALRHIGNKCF
Procedure, shortened: (§1)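 Each entry records the cell line, G-protein, co-transfected protein and tags used. Methods varied with the source, often transient luciferase assays in mammalian cell lines. A receptor–molecule pair is called responsive (active) if the original authors judged its signal statistically different from baseline and non-responsive (inactive) otherwise.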

UniProt Q8VGD7 = target: T2, UniProt Q8VGD7
T2 sequence (whole entry): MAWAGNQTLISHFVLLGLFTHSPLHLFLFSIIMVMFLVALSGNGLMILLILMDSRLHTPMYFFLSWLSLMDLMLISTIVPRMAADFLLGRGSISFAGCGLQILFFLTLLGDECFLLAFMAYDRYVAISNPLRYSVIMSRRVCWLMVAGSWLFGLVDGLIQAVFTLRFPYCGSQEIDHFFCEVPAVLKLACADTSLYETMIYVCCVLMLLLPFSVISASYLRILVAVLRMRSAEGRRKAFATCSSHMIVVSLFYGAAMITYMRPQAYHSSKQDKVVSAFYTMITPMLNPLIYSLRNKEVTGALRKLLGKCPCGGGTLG
Procedure, shortened: as §1

UniProt Q8VGH1 = target: T3, UniProt Q8VGH1
T3 sequence (whole entry): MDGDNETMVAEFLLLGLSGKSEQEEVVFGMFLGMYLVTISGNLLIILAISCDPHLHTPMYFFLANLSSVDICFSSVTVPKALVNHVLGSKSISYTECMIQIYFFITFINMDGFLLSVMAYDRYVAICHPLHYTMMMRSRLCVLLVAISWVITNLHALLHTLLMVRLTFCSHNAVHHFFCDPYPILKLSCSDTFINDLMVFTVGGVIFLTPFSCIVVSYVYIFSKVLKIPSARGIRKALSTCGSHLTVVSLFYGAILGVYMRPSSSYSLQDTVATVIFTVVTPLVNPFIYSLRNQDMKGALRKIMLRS
Procedure, shortened: as §1

UniProt Q8VGJ1 = target: T4, UniProt Q8VGJ1
T4 sequence (whole entry): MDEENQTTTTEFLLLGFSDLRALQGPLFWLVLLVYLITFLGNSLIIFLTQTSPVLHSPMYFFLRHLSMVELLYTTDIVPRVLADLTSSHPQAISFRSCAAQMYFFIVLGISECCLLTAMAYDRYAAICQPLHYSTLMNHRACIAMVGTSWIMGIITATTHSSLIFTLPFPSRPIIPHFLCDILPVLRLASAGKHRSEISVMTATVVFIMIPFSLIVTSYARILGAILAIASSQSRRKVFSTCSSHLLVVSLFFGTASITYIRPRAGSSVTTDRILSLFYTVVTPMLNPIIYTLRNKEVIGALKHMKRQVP
Procedure, shortened: as §1

UniProt Q8VGJ3 = target: T5, UniProt Q8VGJ3
T5 sequence (whole entry): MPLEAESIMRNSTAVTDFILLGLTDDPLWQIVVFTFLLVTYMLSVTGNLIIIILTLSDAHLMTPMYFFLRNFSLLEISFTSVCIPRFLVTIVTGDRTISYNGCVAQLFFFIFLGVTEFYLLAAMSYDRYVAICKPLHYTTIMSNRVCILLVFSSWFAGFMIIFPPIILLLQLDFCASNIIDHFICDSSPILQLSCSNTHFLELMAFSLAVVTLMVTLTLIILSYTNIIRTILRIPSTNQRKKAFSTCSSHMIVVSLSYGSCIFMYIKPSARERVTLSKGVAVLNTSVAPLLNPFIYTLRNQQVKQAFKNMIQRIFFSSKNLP
Procedure, shortened: as §1

UniProt Q8VGJ5 = target: T6, UniProt Q8VGJ5
T6 sequence (whole entry): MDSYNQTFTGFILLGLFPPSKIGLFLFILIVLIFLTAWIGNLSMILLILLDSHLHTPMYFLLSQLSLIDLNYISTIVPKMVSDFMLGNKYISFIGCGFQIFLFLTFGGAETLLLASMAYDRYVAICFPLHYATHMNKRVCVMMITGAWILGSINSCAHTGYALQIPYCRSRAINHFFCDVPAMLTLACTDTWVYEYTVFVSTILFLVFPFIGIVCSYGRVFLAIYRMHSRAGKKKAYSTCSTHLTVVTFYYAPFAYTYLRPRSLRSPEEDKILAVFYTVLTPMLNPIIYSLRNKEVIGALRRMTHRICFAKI
Procedure, shortened: as §1

UniProt Q8VGL0 = target: T7, UniProt Q8VGL0
T7 sequence (whole entry): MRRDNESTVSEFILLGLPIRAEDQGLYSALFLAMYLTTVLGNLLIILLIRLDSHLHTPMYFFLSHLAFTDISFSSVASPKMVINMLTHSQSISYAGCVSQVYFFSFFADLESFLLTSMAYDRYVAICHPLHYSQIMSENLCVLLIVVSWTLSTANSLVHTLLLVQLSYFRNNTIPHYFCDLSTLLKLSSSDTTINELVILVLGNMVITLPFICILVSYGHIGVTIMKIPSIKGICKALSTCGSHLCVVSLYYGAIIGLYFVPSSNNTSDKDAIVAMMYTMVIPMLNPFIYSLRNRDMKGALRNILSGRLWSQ
Procedure, shortened: as §1

UniProt Q8VGL7 = target: T8, UniProt Q8VGL7
T8 sequence (whole entry): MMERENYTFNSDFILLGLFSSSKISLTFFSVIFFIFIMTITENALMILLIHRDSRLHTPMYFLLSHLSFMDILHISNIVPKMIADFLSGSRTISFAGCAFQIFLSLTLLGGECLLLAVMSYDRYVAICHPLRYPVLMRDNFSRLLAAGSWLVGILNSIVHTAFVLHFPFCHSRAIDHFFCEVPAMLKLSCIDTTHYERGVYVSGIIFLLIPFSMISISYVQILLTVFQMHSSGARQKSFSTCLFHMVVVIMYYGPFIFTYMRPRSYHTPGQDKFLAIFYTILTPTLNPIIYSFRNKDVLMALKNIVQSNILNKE
Procedure, shortened: as §1

UniProt Q8VGM2 = target: T9, UniProt Q8VGM2
T9 sequence (whole entry): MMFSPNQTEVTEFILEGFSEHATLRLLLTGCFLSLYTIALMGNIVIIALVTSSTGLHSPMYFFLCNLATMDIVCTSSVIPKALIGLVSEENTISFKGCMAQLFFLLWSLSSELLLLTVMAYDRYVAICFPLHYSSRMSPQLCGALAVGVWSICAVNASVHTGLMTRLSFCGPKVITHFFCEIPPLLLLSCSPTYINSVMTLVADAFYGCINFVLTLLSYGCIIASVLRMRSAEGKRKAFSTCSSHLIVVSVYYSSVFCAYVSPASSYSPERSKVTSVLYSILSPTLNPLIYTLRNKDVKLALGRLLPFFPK
Procedure, shortened: as §1

UniProt Q8VGP6 = target: T10, UniProt Q8VGP6
T10 sequence (whole entry): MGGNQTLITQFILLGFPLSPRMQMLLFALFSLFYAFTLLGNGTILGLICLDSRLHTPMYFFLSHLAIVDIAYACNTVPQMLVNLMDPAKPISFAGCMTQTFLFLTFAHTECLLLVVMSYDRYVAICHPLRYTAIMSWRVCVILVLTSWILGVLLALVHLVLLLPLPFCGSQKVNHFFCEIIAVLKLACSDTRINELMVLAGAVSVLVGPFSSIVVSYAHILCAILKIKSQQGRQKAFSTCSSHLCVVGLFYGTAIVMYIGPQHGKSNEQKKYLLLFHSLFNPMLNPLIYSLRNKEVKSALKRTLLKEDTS
Procedure, shortened: as §1

UniProt Q8VGQ3 = target: T11, UniProt Q8VGQ3
T11 sequence (whole entry): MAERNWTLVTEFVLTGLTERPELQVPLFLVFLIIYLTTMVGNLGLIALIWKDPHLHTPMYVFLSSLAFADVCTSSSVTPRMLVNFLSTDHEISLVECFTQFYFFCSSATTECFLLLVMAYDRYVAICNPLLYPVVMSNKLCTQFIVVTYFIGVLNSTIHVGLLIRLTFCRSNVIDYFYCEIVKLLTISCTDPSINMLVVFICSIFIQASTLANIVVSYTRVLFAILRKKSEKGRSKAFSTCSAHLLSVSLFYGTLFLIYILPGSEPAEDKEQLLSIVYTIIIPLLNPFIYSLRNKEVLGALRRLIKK
Procedure, shortened: as §1

UniProt Q8VGT4 = target: T12, UniProt Q8VGT4
T12 sequence (whole entry): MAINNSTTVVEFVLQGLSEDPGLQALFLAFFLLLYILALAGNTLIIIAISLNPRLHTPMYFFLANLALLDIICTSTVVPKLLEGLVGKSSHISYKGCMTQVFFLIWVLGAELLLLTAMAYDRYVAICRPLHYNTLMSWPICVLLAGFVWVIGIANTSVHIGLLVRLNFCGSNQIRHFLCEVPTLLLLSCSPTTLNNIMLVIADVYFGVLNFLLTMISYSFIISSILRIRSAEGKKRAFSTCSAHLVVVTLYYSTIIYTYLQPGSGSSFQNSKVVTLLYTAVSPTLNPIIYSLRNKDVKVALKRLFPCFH
Procedure, shortened: as §1

UniProt Q8VGU3 = target: T13, UniProt Q8VGU3
T13 sequence (whole entry): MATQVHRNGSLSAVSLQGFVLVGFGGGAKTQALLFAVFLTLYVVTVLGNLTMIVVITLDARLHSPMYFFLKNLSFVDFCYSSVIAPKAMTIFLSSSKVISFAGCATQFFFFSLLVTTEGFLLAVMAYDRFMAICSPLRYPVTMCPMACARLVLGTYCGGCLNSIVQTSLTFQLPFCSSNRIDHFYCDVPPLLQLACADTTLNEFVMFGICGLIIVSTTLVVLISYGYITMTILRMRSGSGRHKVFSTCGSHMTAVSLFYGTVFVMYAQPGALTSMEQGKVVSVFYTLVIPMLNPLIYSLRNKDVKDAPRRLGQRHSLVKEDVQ
Procedure, shortened: as §1

UniProt Q8VGV1 = target: T14, UniProt Q8VGV1
T14 sequence (whole entry): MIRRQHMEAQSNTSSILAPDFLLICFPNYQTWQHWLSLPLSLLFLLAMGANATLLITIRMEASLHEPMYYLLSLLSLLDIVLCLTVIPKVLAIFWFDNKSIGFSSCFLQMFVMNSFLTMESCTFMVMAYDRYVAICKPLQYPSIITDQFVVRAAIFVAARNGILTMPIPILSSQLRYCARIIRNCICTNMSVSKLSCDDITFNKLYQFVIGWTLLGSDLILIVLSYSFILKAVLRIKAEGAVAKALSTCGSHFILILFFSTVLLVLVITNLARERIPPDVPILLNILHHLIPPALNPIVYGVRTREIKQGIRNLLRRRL
Procedure, shortened: as §1

UniProt Q8VGV7 = target: T15, UniProt Q8VGV7
T15 sequence (whole entry): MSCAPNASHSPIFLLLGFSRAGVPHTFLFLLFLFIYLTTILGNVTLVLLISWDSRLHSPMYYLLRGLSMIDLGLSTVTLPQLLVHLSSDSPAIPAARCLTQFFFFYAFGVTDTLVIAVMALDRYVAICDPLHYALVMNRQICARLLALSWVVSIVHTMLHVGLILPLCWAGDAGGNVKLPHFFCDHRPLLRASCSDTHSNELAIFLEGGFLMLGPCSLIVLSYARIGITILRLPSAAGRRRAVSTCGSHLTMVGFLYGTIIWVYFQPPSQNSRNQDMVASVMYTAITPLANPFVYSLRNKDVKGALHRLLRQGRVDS
Procedure, shortened: as §1

UniProt Q8VGX3 = target: T16, UniProt Q8VGX3
T16 sequence (whole entry): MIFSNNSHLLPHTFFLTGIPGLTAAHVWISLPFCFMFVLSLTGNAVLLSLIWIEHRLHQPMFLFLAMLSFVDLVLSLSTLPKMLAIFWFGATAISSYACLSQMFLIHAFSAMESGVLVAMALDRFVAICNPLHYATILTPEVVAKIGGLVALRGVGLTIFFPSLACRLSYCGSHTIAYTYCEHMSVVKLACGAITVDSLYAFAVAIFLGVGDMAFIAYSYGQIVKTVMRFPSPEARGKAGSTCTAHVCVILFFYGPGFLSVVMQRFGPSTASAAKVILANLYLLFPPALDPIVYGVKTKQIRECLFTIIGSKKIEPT
Procedure, shortened: as §1

UniProt Q8VGX5 = target: T17, UniProt Q8VGX5
T17 sequence (whole entry): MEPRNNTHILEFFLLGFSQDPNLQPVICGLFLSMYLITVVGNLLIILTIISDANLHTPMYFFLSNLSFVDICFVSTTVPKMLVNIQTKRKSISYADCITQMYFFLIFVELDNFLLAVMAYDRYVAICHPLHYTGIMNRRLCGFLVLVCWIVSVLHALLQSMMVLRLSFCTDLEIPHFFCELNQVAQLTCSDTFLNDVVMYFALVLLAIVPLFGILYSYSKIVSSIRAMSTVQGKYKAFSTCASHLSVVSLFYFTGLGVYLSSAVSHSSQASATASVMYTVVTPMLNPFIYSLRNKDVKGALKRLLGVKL
Procedure, shortened: as §1

Measured: odorant receptor agonist call

CC(C)=CCCC(C)CC=O (configuration not stated)
inactive: UniProt Q8VGC6

O=C1Cc2ccccc2O1
active: UniProt Q8VGX5
inactive: all other assays above

CCCCCC(C)(C)O
inactive: UniProt Q8VGC6

CCOc1ccccc1
inactive: UniProt Q8VGC6

CCCCC(=O)O
inactive: all assays above
